According to ChEMBL document CHEMBL1145520, “RAS-RAF-MEK-dependent oxidative cell death involving voltage-dependent anion channels” (Nature, 2007):
Active and inactive are the calls of the source. No cut-off for these calls is given here.

Columns and labels:
[1] = system: BJ; experiment: Prevention of induction of cell death in human BJ cells expressing TERT, LT, ST and RAS G12V mutant genes cells after 24 hrs in presence of butylated hydroxytoluene; type: functional, cell-based
In short: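 BJ-TERT/LT/ST/RASV12 cells treated 24 h with erastin across roughly 1–2.5 µM, together with DMSO or an antioxidant (α-tocopherol, BHT or β-carotene). Viability read afterwards.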

[2] = Induction of cell death in human MX2 cells; type: functional, cell-based
[3] = system: BJ; experiment: Induction of cytochrome c release in mitochondrial fraction of human BJ cell expressing TERT, LT, ST and RAS G12V mutant genes at 20 ug/ml; type: functional, cell-based
In short: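 BJ-TERT/LT/ST/RASV12 cells seeded 3 × 10^6 per dish, incubated overnight at 37 °C, 5% CO2, then exposed to erastin 20 µg/ml for 6–26 h. Fractionated on ice by needle lysis: nuclei spun out at 400g, mitochondria pelleted at 10,500g. Cytochrome c detected by western blot in cytosolic and mitochondrial fractions.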

[4] = biological target: T1, Mitogen-activated protein kinase; ERK1/ERK2 (Homo sapiens) (UniProt P27361+P28482); experiment: Effect on ERK1/2 phosphorylation in human A673 cells by Western blot; type: cell-based
In short: (§1)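 Washed cells were lysed in pH 7.4 HEPES buffer containing orthovanadate, NaF, pyrophosphate, β-glycerophosphate and protease inhibitors. Lysates were run on SDS-PAGE, transferred to PVDF and blocked 1 h at room temperature. Blots were probed with a multiplex phospho-signalling antibody cocktail and read by infrared fluorescence scanning.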

[5] = system: SJSA-1; experiment: Induction of cell death in human SJSA1 cells; type: functional, cell-based
[6] = system: HT-1080; experiment: Induction of cell death in human HT1080 cells; type: functional, cell-based
[7] = system: LNCaP; experiment: Induction of cell death in human LNCaP cells; type: functional, cell-based
[8] = system: A673; experiment: Induction of PARP1 cleavage in human A673 cells; type: functional, cell-based
In short: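 Cells were left untreated or given staurosporine or erastin for 6 or 8 h. Lysates were analysed by western blot for full-length and cleaved PARP1, with actin as loading control.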

[9] = system: Calu-1; experiment: Inhibition of human Calu1 cells expressing KRAS with activating mutations by trypan blue exclusion assay; type: functional, cell-based
In short: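 Calu-1 lung carcinoma cells (activating KRAS mutation) treated with erastin dilutions. Viability measured by Trypan blue exclusion with an automated cell viability analyser after trypsinization and resuspension in growth medium. IC50 derived from the dose series.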

[10] = biological target: T1, Mitogen-activated protein kinase; ERK1/ERK2 (Homo sapiens); experiment: Effect on ERK1/2 phosphorylation in human HL60 cells by Western blot; type: cell-based; conditions: HL-60; in short: as §1
[11] = biological target: T1, Mitogen-activated protein kinase; ERK1/ERK2 (Homo sapiens); experiment: Effect on ERK1/2 phosphorylation in human U937 cells by Western blot; type: cell-based; conditions: U-937; in short: as §1
[12] = system: BJ; experiment: Induction of cell death in human BJ cells expressing TERT, LT, ST and RAS G12V mutant genes cells at 9 uM; type: functional, cell-based
[13] = system: BJ; experiment: Induction of PARP1 cleavage in human BJ cells expressing TERT, LT, ST and RAS G12V mutant genes cells after 14 hrs; type: functional, cell-based
In short: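 BJ-TERT/LT/ST/RASV12 cells (3 × 10^6 per dish) were incubated overnight at 37 °C, 5% CO2, then given erastin for 6–26 h. Untreated cells and staurosporine (6 h) or camptothecin (18 h) served as comparators. Full-length and cleaved PARP1 were detected by western blot.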

[14] = Induction of cell death in human TC71 cells; type: functional, cell-based
[15] = system: HeLa; experiment: Induction of cell death in human HeLa cells; type: functional, cell-based
[16] = biological target: T1, Mitogen-activated protein kinase; ERK1/ERK2 (Homo sapiens); experiment: Effect on ERK1/2 phosphorylation in human HT1080 cells by Western blot; type: cell-based; conditions: HT-1080; in short: as §1
[17] = system: HT-1080; experiment: Suppression of induction of cell death in human HT1080 cells at […] by Alamar Blue assay in presence of glutathione; type: functional, cell-based
[18] = system: BJ; experiment: Induction of cell death in human BJ cells expressing TERT, LT, ST and RAS G12V mutant genes cells in presence of MEK 1/2 inhibitor by trypan blue exclusion method; type: functional, cell-based
In short: (§2)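 BJ-TERT/LT/ST/RASV12 cells were co-treated for 48 h with 1.5 µM erastin plus 20 µM U0126, 10 µM MEK inhibitor I or 50 µM MEK1/2 inhibitor. Viability was measured by automated Trypan blue exclusion of trypsinized cells resuspended in growth medium; n = 2 or 3.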

[19] = biological target: T1, Mitogen-activated protein kinase; ERK1/ERK2 (Homo sapiens); experiment: Effect on ERK1/2 phosphorylation in human […] cells by Western blot; type: cell-based; conditions: SK-N-MC; in short: as §1
[20] = system: C-33-A; experiment: Induction of cell death in human C33A cells; type: functional, cell-based
[21] = system: HeLa; experiment: Induction of pro-caspase 3 cleavage in human HeLa cells; type: functional, cell-based
In short: (§3)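 Cells either untreated, given staurosporine, or given erastin for 6–10 h, then lysed in HEPES pH 7.4 buffer with phosphatase and protease inhibitors. Lysates run on SDS-PAGE, blotted to PVDF, probed with antibodies detecting active caspase-3, with actin as loading control. Bands read on infrared imager.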

[22] = system: BJ; experiment: Induction of cell death in human BJ cells expressing TERT, LT, ST and RAS G12V mutant genes; type: functional, cell-based
[23] = system: BJ; experiment: Induction of cell death in human BJ cells expressing TERT, LT, ST and RAS G12V mutant genes cells in presence of PD-98059 by trypan blue exclusion method; type: functional, cell-based
[24] = system: A673; experiment: Induction of pro-caspase 3 cleavage in human A673 cells; type: functional, cell-based; in short: as §3
[25] = system: U-937; experiment: Induction of cell death in human U937 cells; type: functional, cell-based
[26] = system: HT-1080; experiment: Induction of cell death in human HT1080 cells in presence of MEK inhibitor by trypan blue exclusion method; type: functional, cell-based
[27] = system: A673; experiment: Induction of cell death in human A673 cells; type: functional, cell-based
[28] = Induction of cell death in human SKUT cells; type: functional, cell-based
[29] = system: U2OS; experiment: Induction of cell death in human U2OS cells; type: functional, cell-based
[30] = system: HL-60; experiment: Induction of cell death in human HL60 cells; type: functional
[31] = biological target: Non-selective voltage-gated ion channel VDAC2 (Homo sapiens, UniProt P45880); experiment: Binding affinity to human VDAC2
[32] = system: BJ; experiment: Increase in intracellular oxidative species in human BJ cells expressing TERT, LT, ST and RAS G12V mutant genes cells at 4.6 uM; type: functional, cell-based
In short: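 Cells seeded at 3 × 10^5 per 60 mm dish were grown overnight, then exposed to 4.6 erastin for 2–12 h; H2O2 for 5 min served as positive control. Cells were loaded with H2DCF-DA for 10 min, trypsinized, PBS-washed and stained with propidium iodide. Read-out was flow cytometry as percent of cells with DCF fluorescence in gate M1; n = 2.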

[33] = system: BJ; experiment: Induction of cell death in human BJ cells expressing TERT, LT, ST and RAS G12V mutant genes in presence of MEK inhibitor by trypan blue exclusion method; type: functional, cell-based; in short: as §2
[34] = Induction of cell death in human Hs925.T cells; type: functional, cell-based
[35] = biological target: T1, Mitogen-activated protein kinase; ERK1/ERK2 (Homo sapiens); experiment: Effect on ERK1/2 phosphorylation in human EWS502 cells by Western blot; type: cell-based; in short: as §1

T1 sequence (P27361 whole entry, looked up): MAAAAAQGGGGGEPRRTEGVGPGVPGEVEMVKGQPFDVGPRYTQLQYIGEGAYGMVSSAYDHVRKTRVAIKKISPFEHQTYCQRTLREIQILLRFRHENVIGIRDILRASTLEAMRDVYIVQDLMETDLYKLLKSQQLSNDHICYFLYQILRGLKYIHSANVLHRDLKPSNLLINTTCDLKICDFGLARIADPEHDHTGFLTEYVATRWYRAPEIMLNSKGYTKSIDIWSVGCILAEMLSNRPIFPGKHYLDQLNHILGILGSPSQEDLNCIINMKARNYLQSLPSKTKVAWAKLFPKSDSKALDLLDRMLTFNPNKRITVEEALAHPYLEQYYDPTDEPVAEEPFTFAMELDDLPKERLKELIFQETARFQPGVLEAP
T1 sequence (P28482 whole entry, looked up): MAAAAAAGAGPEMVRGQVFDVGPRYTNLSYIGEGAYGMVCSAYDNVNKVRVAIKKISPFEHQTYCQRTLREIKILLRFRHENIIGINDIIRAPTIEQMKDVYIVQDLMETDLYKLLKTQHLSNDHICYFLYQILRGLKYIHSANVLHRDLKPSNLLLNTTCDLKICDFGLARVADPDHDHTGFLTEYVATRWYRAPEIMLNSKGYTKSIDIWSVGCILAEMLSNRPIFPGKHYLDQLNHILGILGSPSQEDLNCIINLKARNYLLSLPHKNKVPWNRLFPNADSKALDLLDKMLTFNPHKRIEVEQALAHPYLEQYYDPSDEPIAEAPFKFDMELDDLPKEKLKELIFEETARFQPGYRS
Chain of Non-selective voltage-gated ion channel VDAC2 (P45880 whole entry): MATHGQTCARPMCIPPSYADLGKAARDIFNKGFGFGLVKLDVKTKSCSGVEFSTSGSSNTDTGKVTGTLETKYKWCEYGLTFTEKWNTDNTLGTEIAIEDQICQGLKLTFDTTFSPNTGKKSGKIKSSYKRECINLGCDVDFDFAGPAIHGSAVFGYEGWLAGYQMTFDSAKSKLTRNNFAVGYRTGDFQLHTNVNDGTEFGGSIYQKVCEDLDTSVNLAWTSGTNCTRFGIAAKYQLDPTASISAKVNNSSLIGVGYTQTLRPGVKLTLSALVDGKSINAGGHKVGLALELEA

## CCOc1ccccc1-n1c(C(C)N2CCN(C(=O)COc3ccc(Cl)cc3)CC2)nc2ccccc2c1=O (stereo not drawn) [ERASTIN]
[1]
  Activity: Active
[2]
  Activity: 71%
[2]; Homo sapiens, MX2
  EC50: 18 µM
[3]
  Activity: inactive
[4]
  Activity: 0.66 a.u.
[5]
  Activity: 100%
[5]; Homo sapiens, SJSA-1
  EC50: 12 µM
[6]
  Activity: 98%
[6]; Homo sapiens, HT-1080
  EC50: 2 µM
[7]
  Activity: 32%
[7]; Homo sapiens, LNCaP
  EC50: 6 µM
[8]
  Activity: inactive
[9]
  IC50: 4 µM
[10]
  Activity: 0.1 a.u.
[11]
  Activity: 0.27 a.u.
[12]
  Activity: Active
[13]
  Activity: inactive
[14]
  Activity: 92%
[14]; Homo sapiens, TC-71
  EC50: 10 µM
[15]
  Activity: 94%
[15]; Homo sapiens, HeLa
  EC50: 0.6 µM
[16]
  Activity: 0.53 a.u.
[17]
  Activity: Active
[18]
  IC50: 2 µM
[19]
  Activity: 0.05 a.u.
[20]
  Activity: 21%
[20]; Homo sapiens, C-33-A
  EC50: 0.6 µM
[21]
  Activity: inactive
[22]
  Activity: 100%
[22]; Homo sapiens, BJ
  EC50: 6 µM
[23]
  IC50: 0.9 µM
[24]
  Activity: inactive
[25]
  Activity: 73%
[25]; Homo sapiens, U-937
  EC50: 10 µM
[26]
  IC50: 2.5 µM
[27]
  Activity: 54%
[27]; Homo sapiens, A673
  EC50: 30 µM
[28]
  Activity: 73%
[28]; Homo sapiens, SKUT
  EC50: 4 µM
[29]
  Activity: 96%
[29]; Homo sapiens, U2OS
  EC50: 6 µM
[30]
  Activity: 0%
[31]
  Kd: 0.112 µM
[32]
  Activity: Active
[33]
  IC50: 2.6 µM
[34]
  Activity: 83%
[34]; Homo sapiens
  EC50: 17 µM
[35]
  Activity: 0.12 a.u.
